We go through one compound from article PMC6737205 (International Journal of Nanomedicine, 2019).

Holding throughout (set-up): species or system mouse
Common to all, as to conditions: S180 mice, oral, RGDV-gemcitabine 8.4 μmol/kg/day, gemcitabine 84 μmol/kg/day, every 3 days for 12 days, n=12

Data set [1] in a line: In vivo serum BUN assay. In outline: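 BUN was measured by a kit immunoassay on serum from S180 tumour-bearing mice, with blood spun at 3000 rpm, 4°C, 10 mins. Serum was incubated with anti-BUN antibody and streptavidin-HRP at 37°C for 60 mins, then washed 5 times. Chromogen was added at 37°C for 15 mins in the dark, then stop solution. Read at 450 nm within 15 mins; BUN from a standard curve.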

Data set [2] is described as follows: In vivo serum Cr assay. An outline of the steps:
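Creatinine was measured with an enzymatic kit on serum from S180 tumour-bearing mice, with blood spun at 1000 rpm, 4°C, 10 mins. Serum plus enzyme solution A was incubated at 37°C for 5 mins and read at 546 nm (A1). After a further 30 mins at 37°C, enzyme solution B was added, incubated 5 mins, and read again at 546 nm (A2). Cr was calculated from the two readings.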

A short description of data set [3]: In vivo serum AST/GOT assay.
The nature of data set [4]: In vivo serum ALT/GPT assay. In outline: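 Serum came from male ICR mice bearing subcutaneous S180 tumours (1×10^7 cells, right armpit). Blood was taken 3 hrs after the last oral dose, with saline 10 mL/kg/day as vehicle, and spun at 1000 rpm, 4°C, 10 mins. Serum was incubated with kit matrix at 37°C for 30 mins, then dinitrophenylhydrazine at 37°C for 20 mins, then 0.4 M NaOH. Read at 510 nm; ALT from a standard curve.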

The structures appear in SMILES notation.

As for `Nc1ccn([C@@H]2O[C@H](CO)[C@@H](O)C2(F)F)c(=O)n1` [gemcitabine], the “serum BUN compared with NS-treated mice” value in data set [1] is recorded as “significantly higher than those of NS-treated mice”. Besides, the “serum Cr compared with NS-treated mice” value in data set [2] is reported as “significantly higher than those of NS-treated mice”. Besides, in data set [3], the “serum AST/GOT compared with NS-treated mice” value is recorded as “significantly higher than those of NS-treated mice”. For the same compound, in data set [4], the “serum ALT/GPT compared with NS-treated mice” value was “significantly higher than those of NS-treated mice”.
